ABCG2 inh – inhibitors of human ABCG2 transporter, ABCB1 counter-screen. inhibition, % at 6.6 µM. Q9UNQ0. 190,000 tested, 0.1% active. IgMXP3 cells, JC-1 efflux, flow cytometry;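 active means inhibition above 80%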;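 further: 0% = DMSO and 100% = nicardipine control wells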
Target sequence (Q9UNQ0 whole entry, looked up): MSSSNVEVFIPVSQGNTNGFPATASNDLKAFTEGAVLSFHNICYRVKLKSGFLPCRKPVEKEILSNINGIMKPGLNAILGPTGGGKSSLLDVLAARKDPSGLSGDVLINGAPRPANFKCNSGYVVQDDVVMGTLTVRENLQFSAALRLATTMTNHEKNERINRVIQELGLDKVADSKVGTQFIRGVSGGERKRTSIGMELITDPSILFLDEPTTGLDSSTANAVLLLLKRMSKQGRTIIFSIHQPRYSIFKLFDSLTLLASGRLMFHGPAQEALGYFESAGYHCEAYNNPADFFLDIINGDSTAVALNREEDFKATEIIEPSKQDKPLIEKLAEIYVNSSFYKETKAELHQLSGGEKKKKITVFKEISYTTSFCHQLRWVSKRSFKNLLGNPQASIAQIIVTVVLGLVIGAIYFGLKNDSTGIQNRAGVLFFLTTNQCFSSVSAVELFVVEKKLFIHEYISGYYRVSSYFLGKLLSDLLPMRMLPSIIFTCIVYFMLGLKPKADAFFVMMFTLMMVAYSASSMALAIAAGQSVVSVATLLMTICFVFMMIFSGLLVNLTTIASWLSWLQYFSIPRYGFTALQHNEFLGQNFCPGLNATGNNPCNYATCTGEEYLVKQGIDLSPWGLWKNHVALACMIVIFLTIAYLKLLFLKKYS
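Test system: IgMXP3 cells (ABCG2) mixed with DDAO far-red-labelled CCRF-Adr cells (ABCB1). Reagent: JC-1 transporter substrate. Compound dosing: single test compound dose, 6.6 µM final. Times: 10 min compound exposure, 25 °C. Detection: flow cytometry of retained JC-1 fluorescence. Read-out basis: efflux inhibition in percent versus controls. Controls: nicardipine and DMSO wells.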
MEKK2 mut-MEK5 – signal of MEK5 binding to mutant human MEKK2 PB1 domain; 290,000 tested, 0.35% active; bead flow cytometry, Alexa488-MEK5 binding to MEKK2 mutant; percent response, % at 10 µM; in the data active means percent response above about 24%, passing the limit was not always enough
MEKK2wt PB1 HTS – raises or lowers MEK5 binding to wildtype human MEKK2 PB1 domain; 290,000 tested, 1.1% active; bead flow cytometry, Alexa488-MEK5 binding to MEKK2 WT; actives lie on both sides; Q9Y2U5; binding response (% of control), % at 10 µM; AID 1531; in the data active means binding response below about 67% or above about 130%
MEKK3 PB1 HTS – raises or lowers MEK5 binding to the human MEKK3 PB1 domain; Q99759; bead-based flow cytometry, Alexa488-MEK5 binding to MEKK3; actives lie on both sides; 0 = blocked by unlabeled MEK5, 100 = vehicle; binding response (% of control), % at 10 µM; 290,000 tested, 1.4% active;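 active means binding response more than 3 SD above or below the average of its plate-row segment, actives on both sides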;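 further: Alexa488 bead fluorescence after subtracting the streptavidin-only scavenger bead signal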
WT yeast gro inh – growth inhibition of WT yeast, mitochondrial fusion screen | 190,000 tested, 2.1% active | mitochondrial fusion phenotypic screen, WT strain | inhibition, % at 10 µM | AID 1362; in the data active means inhibition above about 58%; tested in S. cerevisiae
ABCB1 inh – human ABCB1 inhibition, ABCG2 as counter-screen. 190,000 tested, 0.067% active. CCRF-Adr cells, JC-1 efflux, flow cytometry. AID 1326. inhibition, % at 6.6 µM. P08183; in the data active means inhibition above about 40%;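 further: 0% = vehicle and 100% = reference inhibitor; higher value means more JC-1 retained so stronger ABCB1 efflux block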
Active calls of the source: *; nt = no result shown; [ ] = another dose, or the depositor's remark. A selection: hits, their analogues and other compounds. The true share with any hit is near 3.5%.

SMILES	ABCG2 inh	MEKK2 mut-MEK5	MEKK2wt PB1 HTS	MEKK3 PB1 HTS	WT yeast gro inh	ABCB1 inh
COc1ccc(Nc2nc(C(=O)N3CCc4cc(OC)c(OC)cc4C3)cs2)cc1	nt	4.0	105.0	107.0	nt	nt
CC1=CC=CC2=NC(=O)CC(C)(C(=O)N(CC(=O)NC3CCCC3)c3ccc(F)cc3)N12 (configuration not stated)	nt	-5.0	96.0	102.0	nt	nt
CCOc1c(Cl)cc(/C=N/NC(N)=S)cc1OC	8.7	-2.0	100.0	99.0	27.6	-0.2
Fc1ccccc1Sc1ccccc1CNC1=NCCN1	1.9	-4.0	97.0	87.0	79.7*	-0.1
Cc1ccc(C(=O)NNS(=O)(=O)c2ccc(F)cc2)cc1	nt	2.0	103.0	101.0	nt	nt
Cc1ccc(C(=O)N/C(=C\c2ccccc2)C(=O)OCc2ccccc2)cc1	56.5	-6.0	87.0	98.0	8.1	0.5
Cc1c(N2C(=O)c3cccc4cccc(c34)C2=O)c(=O)n(-c2ccccc2)n1C	0.1	11.0	101.0	102.0	96.7*	0.0
Cc1c(O)ccc(/C(Cc2ccc3ccccc3n2)=N\O)c1O	-1.3	0.0	92.0	101.0	-8.9	-0.4
Cc1cccc(C(=O)NC(=S)Nc2ccc(Cc3ccncc3)cc2)c1	2.8	4.0	107.0	106.0	60.6*	0.9
O=C(COC(=O)c1cc(-c2ccc(F)cc2)nc2ccccc12)NCC1CCCO1 (configuration not stated)	10.7	-2.0	104.0	98.0	9.1	1.9
CCn1c(NC(=O)Nc2cccc(C)c2C)cc2sccc21	-1.7	nt	nt	nt	16.7	-2.2
CCOC(=O)c1c(NC(=O)C(C)N2CCN(C(=O)c3ccco3)CC2)sc2c1CCCC2 (configuration not stated)	26.9	nt	nt	nt	69.6*	5.8
CCCCOc1ccc(C2C3CN(C(=O)OCC)CC=C3C(C#N)=C(N)C2(C#N)C#N)cc1OC (configuration not stated)	5.2	-7.0	91.0	97.0	61.9*	3.3
COc1ccc(C(=O)Nc2ccc(Cl)cc2C(=O)NCCN2CCOCC2)cc1	1.9	-1.0	104.0	96.0	70.8*	0.6
COc1cccc(C2=CC(c3ccccc3)n3nnnc3N2)c1 (configuration not stated)	26.5	nt	nt	nt	68.1*	1.7
Cc1occc1-c1nnc(SCC(=O)Nc2ccccc2)n1C	2.0	3.0	-13.0*	92.0	-10.4	1.0
NC(=S)n1[nH]c(-c2ccc([N+](=O)[O-])cc2)c(N=Nc2cccc(Cl)c2)c1=O	-0.3	-10.0	91.0	100.0	74.7*	-1.9
CC1CN(c2ncnc3c2c(-c2ccccc2)cn3-c2ccc(F)cc2)CC(C)O1 (configuration not stated)	5.4	-6.0	95.0	98.0	75.2*	1.5
S=C(NCc1cccc(Cl)c1)NC1CCCCC1	0.1	-3.0	96.0	99.0	65.8*	-0.2
COc1ccc(OC)c(-c2cc(C3CCN(c4ncccc4[N+](=O)[O-])CC3)[nH]n2)c1	65.8	5.0	112.0	107.0	50.2	9.2
COc1ccccc1NC(=S)NCc1ccc2c(c1)cc(C)n2C	-1.1	-7.0	98.0	99.0	0.5	-0.5
Cc1onc(-c2ccccc2Cl)c1C(=O)O/N=C(\N)c1ccccc1	nt	10.0	112.0	106.0	nt	nt
CCOC(=O)c1c(NC(=O)c2cccs2)sc2c1CCC2	nt	-1.0	92.0	88.0	12.7	nt
O=C(NCc1ccc2c(c1)OCO2)c1ccc(-c2ccc(Cl)cc2)o1	27.7	-2.0	100.0	96.0	68.5*	0.5
O=C(NCc1nnc(SCc2ccc(F)cc2)n1-c1ccccc1)C12CC3CC(CC(C3)C1)C2	-0.1	12.0	107.0	101.0	14.2	0.6
SMILES	ABCG2 inh	MEKK2 mut-MEK5	MEKK2wt PB1 HTS	MEKK3 PB1 HTS	WT yeast gro inh	ABCB1 inh
CC(C)(C)c1ccc(C(=O)CC(=O)c2cc(Cl)ccc2O)cc1	-0.2	-9.0	91.0	94.0	64.8*	-0.2
Cc1ccc(Nc2nc(N)nc(CN3CCN(C(=O)c4ccco4)CC3)n2)cc1Cl	14.5	0.0	106.0	110.0	14.5	-0.2
COc1ccc(OC)c(-c2cc(C3CCN(c4cc(Cl)nc(N)n4)CC3)[nH]n2)c1	6.2	nt	nt	nt	65.5*	4.1
CC(C)C(=O)NC(=S)Nc1ccc(S(=O)(=O)N(C)Cc2ccccc2)cc1	4.1	1.0	100.0	106.0	58.5*	0.4
CC(c1nnnn1C(C)(C)C)N(Cc1cccnc1)Cc1ccccc1Cl (configuration not stated)	1.0	6.0	111.0	110.0	17.0	1.0
CN1/C(=C\C(=O)Nc2ccc(Cl)cc2)C(C)(C)c2ccccc21	6.8	0.0	103.0	107.0	79.3*	9.7
CCOC(=O)C1CCN(CC(=O)Nc2cc(C)nn2-c2nc3ccccc3s2)CC1	15.8	nt	nt	nt	73.5*	8.8
C=CCOC(=O)C1=C(C)NC(=S)NC1/C=C/c1ccccc1 (configuration not stated)	0.3	3.0	103.0	99.0	nt	0.1
Cc1cccc(OCC(=O)Nc2ccc3nc(C)sc3c2)c1	-3.9	-7.0	79.0	75.0	59.4*	-1.3
Cc1nc(NC(=O)CSc2nnc(C3CC3)n2C)sc1C	nt	2.0	106.0	103.0	nt	nt
S=C(NCc1ccco1)N1CCN(c2ccc(Cl)cc2)CC1	18.1	1.0	100.0	98.0	10.9	0.3
O=C(c1ccc2c(=O)n(C3CCCC3)c(=S)[nH]c2c1)N1CCCCCC1	8.7	-4.0	90.0	96.0	96.1*	0.2
Cc1cccc2sc(N(CCCN(C)C)C(=O)c3ccc(Cl)s3)nc12	0.3	4.0	134.0	108.0	53.2	0.4
COCC(=O)N1CCC(Oc2ccc(C(=O)N(C)Cc3nccs3)cc2)CC1	nt	7.0	108.0	103.0	nt	nt
Cc1ccc(NC(/C=C/N(C)C)=C/C(=O)C(F)(F)F)c(C)c1	10.3	-8.0	93.0	91.0	80.3*	1.6
O=C(COc1ccccc1)Nc1nnc(-c2ccc(Cl)s2)o1	1.6	4.0	108.0	106.0	56.6	0.1
CC(C)OC(=O)c1c2c(n3ccccc13)C(=O)c1ccccc1C2=O	40.9	-46.0	35.0*[inhibitor]	94.0	-5.2	11.8
CC(C)COc1ccc(CSCCNC(=S)Nc2ccccc2)cc1	2.6	1.0	108.0	103.0	75.6*	0.1
Cc1ccc(C(=O)N[C@H](C(=O)Nc2sccc2C(N)=O)C(C)C)cc1	nt	-10.0	94.0	97.0	nt	nt
